HSF1 inhib: HSF1 inhibition | NIH3T3-HGL HSE-luciferase, MG132-induced, luminescence 8 h; active compounds read low | activity change, negative = inhibition, % at 7.5 µM (by protocol) | 0.77% of 300,000 active | AID 2098;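 active = more than half of replicate wells show activity change below -50%, luminescence cut by over half; inconclusive = some wells, but at most half, below -50%; inactive = no replicate well below -50%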;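 also: luciferase reports HSF-1 transcriptional activity via heat shock element; 0% = median of DMSO wells and -100% = zero luminescence signal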
ALR inh: blocks human ALR sulfhydryl oxidase activity | 3.8% of 290,000 active | purified ALR, DTT oxidation, H2O2 HRP-luminol luminescence | P55789 | inhibition, % (concentration not given with the values) | AID 485317;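 active = mean replicate inhibition above about 79%, with every replicate also reaching it, limit read from the data; inconclusive = only one of the two criteria met; inactive = mean below limit and not every replicate reaching it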
Target sequence (P55789 whole entry, looked up): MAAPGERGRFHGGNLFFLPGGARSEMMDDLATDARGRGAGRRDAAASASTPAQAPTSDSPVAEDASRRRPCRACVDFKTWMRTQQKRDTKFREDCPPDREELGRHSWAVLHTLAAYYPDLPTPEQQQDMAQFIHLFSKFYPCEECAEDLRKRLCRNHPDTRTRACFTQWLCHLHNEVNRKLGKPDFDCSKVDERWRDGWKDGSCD
HSF1 activator: increases HSF-1 driven luciferase reporter signal; NIH3T3-HGL HSF-1 luciferase reporter, MG132, 8 h; 100% = twice DMSO control signal; activation, % at 9 µM; 1.7% of 300,000 active;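 active = mean replicate activation of at least 50% with a set share of replicates each reaching 50%; inconclusive = only one of those two conditions met; inactive = mean below 50% and too few replicates reaching it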;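 also: 0% = median of the neutral control wells and 100% = twice that signal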
HCV core dimer: HCV core protein dimerization inhibition; TR-FRET GST/Flag-core106 dimerization, 1536-well; inhibition, % at 5 µM; 0.33% of 300,000 active; AID 1899;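 active = inhibition above the mean of all tested compounds plus 3 SD, set per screening campaign, cut at about 45% in these data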
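Assay system – GST-tagged and Flag-tagged HCV core protein residues 1-106 · Quantity – core106 proteins, GST 13.5 nM and Flag 17 nM · Benchmarks – unlabelled core106 and no-GST-core106 wells · Read-out basis – percent inhibition of core106 dimerization signal · Detection – time-resolved FRET, ex 340 nm, em 617 and 671 nm · Schedule – 4 h at 22.5 °C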
PHOSPHO1 inh: blocks human PHOSPHO1 phosphatase activity; 1.1% of 290,000 active; inhibition, % at 13.3 µM; AID 1565; recombinant PHOSPHO1, absorbance phosphatase assay; Q8TCT1; in the data active = inhibition above about 60%
Target sequence (Q8TCT1 whole entry, looked up): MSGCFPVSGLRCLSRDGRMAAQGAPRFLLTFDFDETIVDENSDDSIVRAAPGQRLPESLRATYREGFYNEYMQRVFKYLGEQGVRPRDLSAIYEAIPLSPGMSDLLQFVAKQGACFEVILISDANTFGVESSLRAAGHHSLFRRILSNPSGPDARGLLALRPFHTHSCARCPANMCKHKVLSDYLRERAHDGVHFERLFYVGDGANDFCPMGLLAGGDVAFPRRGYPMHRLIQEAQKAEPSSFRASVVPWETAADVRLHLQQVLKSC
AI-2 QS modul: modulates the Vibrio harveyi AI-2 quorum sensing system. Vibrio harveyi JMH597 AI-2 luminescence/OD600 ratio, 9 h; active compounds read low; strain lacks LuxN and CqsS sensors; 0 = neutral-control median. activity change, % at 7.5 µM. 0.4% of 300,000 active; in the data active = activity change below about -75%, passing the limit was not always enough; inconclusive = no clear call, values can overlap the other calls;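 also: luminescence divided by OD600 gain over 9 h not by final OD600 alone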
* = called active by the depositor. Sampled rows, rich in hits. Any-hit rate of the full collection: about 6.8%.

Screening CCNc1nc(CC)nc2c1oc1ccccc12 returned HSF1 inhib -1, ALR inh -3, HSF1 activator 10, HCV core dimer -5, PHOSPHO1 inh -22 and AI-2 QS modul 20.
Screening O=C(O)/C=C/c1cn(Cc2ccccc2)nc1-c1ccc(Cl)cc1 returned HSF1 inhib 2, ALR inh 95*, HSF1 activator -1, HCV core dimer -4, PHOSPHO1 inh 5 and AI-2 QS modul 11.
Screening S=C(NCCc1ccccc1)Nc1ccc(Br)cn1 returned HSF1 inhib 6, ALR inh 1, HSF1 activator -5, HCV core dimer 2, PHOSPHO1 inh -42 and AI-2 QS modul 8.
For COC(=O)NC(C)N1C(=O)C2C3C=CC(C3)C2C1=O (stereo unspecified) the results were ALR inh -1, HCV core dimer -1, PHOSPHO1 inh 4 and AI-2 QS modul 3.
`O=C(COC(=O)c1ccc(Cl)nc1)NNC(=O)c1ccc(Cl)cc1` gave HSF1 inhib -1, ALR inh -25, HSF1 activator 0, HCV core dimer -11 and AI-2 QS modul 1.
Screening CCN(CC)c1ccc([N+](=O)[O-])cc1C(=O)N1CCOCC1 returned HSF1 inhib 8, ALR inh 2, HSF1 activator 55*, HCV core dimer -4, PHOSPHO1 inh 41 and AI-2 QS modul 26.
`CCOC(=O)CN(C(=O)CSc1nnc(CNc2ccc(C)cc2C)o1)c1ccccc1` gave HSF1 inhib 3, ALR inh 96*, HSF1 activator -3, HCV core dimer 6, PHOSPHO1 inh 33 and AI-2 QS modul 9.
Screening CCOC(=O)c1sc(NC(=O)C2CCCCC2)nc1C returned HSF1 inhib -4, ALR inh 3, HSF1 activator -23, HCV core dimer 2 and AI-2 QS modul 20.
`CC(=O)N(c1ccc2oc(=O)sc2c1)S(=O)(=O)c1cccs1` gave HSF1 inhib 4, HSF1 activator 9, HCV core dimer -3, PHOSPHO1 inh -39 and AI-2 QS modul -7.
CC(=O)c1ccc(NC(=S)NNC(=O)NC2CCCCC2)cc1 was read as HSF1 inhib -4, ALR inh 94*, HSF1 activator -16, HCV core dimer 3, PHOSPHO1 inh -10 and AI-2 QS modul 7.
O=C(CN1C(=O)CCC1=O)Nc1ccc(Cc2ccc(NC(=O)CN3C(=O)CCC3=O)cc2)cc1 was read as HSF1 inhib -6, ALR inh -2, HSF1 activator -6, HCV core dimer 4, PHOSPHO1 inh 38 and AI-2 QS modul 25.
For C=CCN1CCc2c(cc(O)c(O)c2Cl)C(c2ccccc2)C1 (stereo unspecified) the results were HSF1 inhib 4, ALR inh 99*, HSF1 activator 2, HCV core dimer 8, PHOSPHO1 inh 8 and AI-2 QS modul 24.
For CCOc1ccccc1N1CCN(Cc2ccco2)CC1 the results were HSF1 inhib 4, ALR inh 33, HSF1 activator -15, HCV core dimer -14, PHOSPHO1 inh -7 and AI-2 QS modul -2.
For CC(=O)c1nn(-c2ccc(Cl)cc2)cc1C(=O)c1ccccc1 the results were ALR inh 0, HCV core dimer 0 and AI-2 QS modul 3.
O=c1c2oc3ccccc3c2[nH]c(=S)n1-c1ccccc1 was read as HSF1 inhib 0, ALR inh 92*, HSF1 activator -3, HCV core dimer 1, PHOSPHO1 inh 38 and AI-2 QS modul 11.
For CCN(CC)S(=O)(=O)c1cccc(C(=O)N/N=C/c2ccc(OC)c(O)c2)c1 the results were HSF1 inhib -4, ALR inh 97*, HSF1 activator -4, HCV core dimer 6, PHOSPHO1 inh -21 and AI-2 QS modul 26.
`N=c1sccn1CC(=O)Nc1ccc(SC(F)F)cc1` gave HSF1 inhib 1, ALR inh 98*, HSF1 activator 8, HCV core dimer -3, PHOSPHO1 inh -2 and AI-2 QS modul 10.
Screening COc1ccc(/C=N/NC(=O)c2cccnc2)cc1O returned HSF1 inhib -2, ALR inh 88*, HSF1 activator -6, HCV core dimer -10, PHOSPHO1 inh 39 and AI-2 QS modul 4.
Screening CCCCOC(=O)Oc1ccc2c(=O)c(Oc3cccc(C)c3)coc2c1 returned HSF1 inhib -1, ALR inh 35, HSF1 activator 11, HCV core dimer 15, PHOSPHO1 inh -18 and AI-2 QS modul -77*.
`Oc1ccc(CNc2ccccc2)c2cccnc12` gave HSF1 inhib -4, ALR inh -5, HSF1 activator 4, HCV core dimer -11, PHOSPHO1 inh 51 and AI-2 QS modul 21.
Screening COc1ccc(-c2nc(CS(=O)CC(=O)NC3CCCC(C)C3C)c(C)o2)cc1OC (stereo unspecified) returned HSF1 inhib 5, ALR inh 99*, HSF1 activator 18, HCV core dimer -10 and PHOSPHO1 inh 18.
`N#C/C(=C\c1cccc(Cl)c1)C(=O)c1ccccc1` gave HSF1 inhib -9, ALR inh 96*, HSF1 activator -4, PHOSPHO1 inh 42 and AI-2 QS modul 9.
`COC(=O)CC1C(=O)NCCN1C(=O)CSc1nnnn1-c1ccc(OC)cc1` (stereo unspecified) gave HSF1 inhib 0, ALR inh -17, HSF1 activator 4, HCV core dimer 1, PHOSPHO1 inh -5 and AI-2 QS modul 4.
O=C(CCNC(=O)c1ccc([N+](=O)[O-])cc1)Nc1ccccc1N1CCCCC1 was read as HSF1 inhib 8, ALR inh -5, HSF1 activator 2 and HCV core dimer 0.
Screening CCOc1ccc(N2CC(C(=O)Nc3ccc4c(c3)OCO4)CC2=O)cc1 (stereo unspecified) returned HSF1 inhib 4, ALR inh -1, HSF1 activator -3, HCV core dimer 0, PHOSPHO1 inh -20 and AI-2 QS modul 1.
`CCCN(C(=O)CSc1nc(C2CC2)n(-c2ccccc2)n1)C1CCS(=O)(=O)C1` (stereo unspecified) gave ALR inh -4.
Screening O=C(CN(Cc1ccccc1Cl)S(=O)(=O)c1ccc(Cl)cc1)N/N=C/c1ccc(C(=O)O)cc1 returned HSF1 inhib -86*, ALR inh 71, HSF1 activator -89, PHOSPHO1 inh 12 and AI-2 QS modul 5.
